High-throughput results (PubChem)
Wee1 stabilizer – inhibitors of human Wee1 degradation; P30291; HeLa Luc-Wee1K328M stability, luciferase luminescence; 100% = proteasome inhibitor MG132 effect; reporter increase, % at 5 µM; actives 1.2% (n = 220,000);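 active = activation above the mean of all tested compounds plus 3 SD, set per screening run, cut at about 8.8% in these data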;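 note: cells exposed to compound for 20 h before luminescence read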
Arbovirus anti – blocks arbovirus infection | arbovirus infection cell-based antiviral screen | inhibition, % at 10 µM | actives 0.37% (n = 200,000); in the data active = inhibition above about 30%
Rad51 HR inh – Rad51 (human) homologous recombination inhibition; Q06609; hRad51 DNA strand exchange, fluorescence dequenching; inhibition, % at 10 µM; actives 0.085% (n = 200,000); AID 1385;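 active = inhibition above 40% at the single screening dose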
Target sequence (Q06609 whole entry, looked up): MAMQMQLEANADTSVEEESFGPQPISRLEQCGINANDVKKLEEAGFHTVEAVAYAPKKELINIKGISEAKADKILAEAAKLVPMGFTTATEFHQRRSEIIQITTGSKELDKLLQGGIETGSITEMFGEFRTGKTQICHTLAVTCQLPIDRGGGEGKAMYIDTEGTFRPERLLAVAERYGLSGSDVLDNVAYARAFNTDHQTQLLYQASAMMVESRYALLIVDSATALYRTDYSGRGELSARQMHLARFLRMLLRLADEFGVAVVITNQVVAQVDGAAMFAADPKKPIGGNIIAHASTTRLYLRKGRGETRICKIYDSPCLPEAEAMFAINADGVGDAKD
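System: hRad51 filaments on single-stranded DNA; reagent: Fluorescein- and BHQ1-tagged 47-mer duplex; compound dosing: one concentration, 10 µM final; timing: filaments 15 min 37 °C, then compound 30 min; measured by: fluorescein emission 520 nm, excitation 485 nm; benchmarks: per-plate controls and blanks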
PKD1 kinase inh – inhibitors of human PKD1 kinase | actives 0.056% (n = 200,000) | Q15139 | PKD1 kinase fluorescence polarization assay | inhibition, % (test concentration not listed)
Lmaj promast – inhibitors of Leishmania major promastigote growth. Leishmania major promastigotes, resazurin fluorescence viability. inhibition, % at 10 µM. actives 9% (n = 200,000). AID 1063;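 note: promastigotes grown with compound for 44 hours at 28 °C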
CHOP inh – inhibitors of CHOP induction in ER stress response; CHO-K1 CHOP-promoter luciferase, tunicamycin-induced, 15-18 h; actives 3.8% (n = 220,000); inhibition, % at 10 µM;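 active = compounds that reduced the stress-induced luciferase reporter signal by more than about 70% of percent inhibition, limit read from the data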
Hits are given with their value; n = inactive; x = not tested or not shown. This is a sample that favours compounds with a hit; in the whole collection about 12% have one here. Cut-off read from the data, not from the text of the source, unless noted: active = inhibition above about 50%; inactive = the rest.

SMILES | Wee1 stabilizer | Arbovirus anti | Rad51 HR inh | PKD1 kinase inh | Lmaj promast | CHOP inh
O=C(c1ccc(S(=O)(=O)N2CCCCCC2)cc1)N1CCC(CN2C(=O)c3cccc4cccc(c34)C2=O)CC1 | n | n | x | n | 80 | n
Cn1nc(NC(=O)CC23CC4CC(CC(C4)C2)C3)c2c(F)cccc21 | n | x | n | x | x | n
CCOC(=O)c1c(C)[nH]c(C)c1C(=O)COC(=O)/C=C/c1cccc(C(F)(F)F)c1 | n | n | n | n | 59 | n
CC(C)c1ccc(-c2nc(N3CCCCC3)[nH]c(=O)c2C#N)cc1 | n | n | n | n | n | n
COc1ccc(/C=C/C(=O)c2ccc3c4c(cccc24)CC3)cc1OC | n | n | n | n | 60 | n
CCOC(=O)Nc1ccc2c(c1)ncn2C1CCCCC1 | n | n | n | n | 84.0 | n
CN=c1scc(-c2ccc([N+](=O)[O-])cc2)n1/N=C/c1ccco1 | n | n | n | n | n | n
CCc1ccc(CN(C)C(=O)CCc2nnc(CCc3ccccc3OC)o2)nc1 | n | n | n | n | n | n
OC1(c2cccc(C(F)(F)F)c2)CCN(Cc2nc(-c3cnccn3)no2)CC1 | n | n | n | n | 78 | n
CCN1CCN(Cc2ccc(NC(=O)c3ccc(C)c(NC(=O)C(=O)c4c[nH]c5ccccc45)c3)cc2C(F)(F)F)CC1 | x | x | n | x | x | 92
COc1ccccc1C(=O)O/N=C(\N)c1ccccc1Cl | n | n | n | n | 92 | n
Cc1c(Cl)c([N+](=O)[O-])nn1CCCC(=O)Nc1c(Cl)cccc1Cl | n | n | n | n | n | n
Cc1ccccc1CSc1nc2n(n1)C(c1cccs1)C1=C(CCCC1=O)N2 (stereo unspecified) | n | n | n | n | 58 | 78
ClCC1NCC(c2ccccc2Cl)c2c1[nH]c1ccccc21 (stereo unspecified) | n | n | n | n | n | n
O=C(Nc1nc(-c2ccccc2)cs1)c1ccccc1NS(=O)(=O)c1ccc(F)cc1 | n | n | x | n | n | n
Cc1cc2nc(-c3ccc(SCC(=O)NC(C)C)nc3)[nH]c2cc1C | n | n | n | n | n | n
Cc1nc(CNC(=O)c2cc(COc3c(F)cccc3F)on2)cs1 | n | x | n | x | x | n
COc1ccc(CNC(=S)Nc2ccc3nc(N4CCN(C)CC4)cc(C)c3c2)cc1 | n | n | n | n | n | n
COc1ccc(C)cc1NC(=O)NC1CCN(Cc2ccccc2)CC1 | n | n | n | n | 64.8 | n
O=C(NCCNc1nccc(C(F)(F)F)n1)c1cccs1 | 9.2 | x | n | x | x | n
COc1cc(/C=N/NC(=O)C2c3ccccc3Oc3ccccc32)ccc1O | n | n | n | n | n | n
COc1ccc(C(c2c(C)[nH]n(-c3ccccc3)c2=O)c2c(C)[nH]n(-c3ccccc3)c2=O)cc1OC | n | n | n | n | 88 | n
O=c1c2[nH]c3ccc(Br)cc3c2ncn1Cc1ccncc1 | n | x | n | x | x | n
O=C(C[n+]1cc(-c2ccc(Cl)cc2)n2c1CCC2)Nc1nc(-c2ccccc2)cs1 | n | x | x | x | x | n
CC(C)(C)c1ccccc1OCCCCCNCCO | n | n | n | n | 93.0 | n
SMILES | Wee1 stabilizer | Arbovirus anti | Rad51 HR inh | PKD1 kinase inh | Lmaj promast | CHOP inh
CCCCN(CCCC)c1nc(OC)nc(-n2nnc(C(C)=O)c2C)n1 | n | n | n | n | 63 | n
COc1ccc(/C=N/OCC(=O)N2CC3(C)CC2CC(C)(C)C3)cc1OC (stereo unspecified) | n | n | n | n | 64.7 | n
C=CCn1c(SCC(=O)NCC2CCCO2)nnc1-c1ccccc1 (stereo unspecified) | n | n | n | n | n | n
N#Cc1ccc(-c2ccc(F)cc2)nc1Oc1ccc(F)cc1 | n | n | n | n | n | 81
Cn1nccc1C(=O)Oc1ccc(/C=N/NC(=O)c2ccccc2O)cc1 | n | n | n | n | n | n
Cc1cc(O)c(/C=N/Nc2ccc(F)cc2)c(=O)o1 | n | n | n | n | 70 | n
COc1ccc(NS(=O)(=O)c2cc(NC(=O)/C=C/c3cccs3)ccc2N2CCOCC2)cc1 | n | 64 | n | n | n | n
COc1ccc(-n2c(-c3ccccc3)c[n+]3c2CCC3)cc1 | n | x | x | x | x | n
CCNc1nc(NCC)nc(SCCOC(=O)c2ccccc2)n1 | n | n | n | n | 55 | n
CCN(CC(=O)NCc1ccc(Cl)cc1)C(=O)c1ccc(S(=O)(=O)N(C)C)cc1 | n | n | n | n | n | n
COc1cc(C)c(Br)cc1S(=O)(=O)NCCCN1CCOCC1 | n | n | n | n | 75 | n
